Compounds with a hit are over-represented: about 3% of the library has one in this group of screens.
TRPC6 inhibitor = mouse TRPC6 channel inhibition. Q61143. HEK293-TRPC6, membrane potential dye, ACh-evoked depolarization; stronger effect = lower value. B-score at 10 µM. hit rate 1.1% among 310,000;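 active means B-score under library mean minus 3 SD, initial fluorescence not abnormally high, positive integrated signal ratio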;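 further: B-score derived from integrated fluorescence ratio over the kinetic read; more negative B-score means stronger inhibition of depolarization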
TRPC6 activator = activators of mouse TRPC6 channel. hit rate 0.13% among 310,000. B-score at 10 µM. AID 2550. HEK293-TRPC6 membrane potential dye fluorescence; stronger effect = higher value;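 active means B-score of the integrated fluorescence ratio above library mean plus 3 SD, and starting fluorescence ratio within library mean plus 5 SD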;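 further: higher score means more depolarization so channel activation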
TRPC4 inh = TRPC4 (mouse) channel inhibition. Q9QUQ5. HEK293 TRPC4beta/mu-opioid, DAMGO-evoked Fluo4 calcium flux; stronger effect = lower value. B-score at 10 µM. hit rate 0.39% among 300,000;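 active means B-score over 3 SD under the library average, no early fluorescence shift, positive overall ratio signal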
Target sequence (Q9QUQ5 whole entry, looked up): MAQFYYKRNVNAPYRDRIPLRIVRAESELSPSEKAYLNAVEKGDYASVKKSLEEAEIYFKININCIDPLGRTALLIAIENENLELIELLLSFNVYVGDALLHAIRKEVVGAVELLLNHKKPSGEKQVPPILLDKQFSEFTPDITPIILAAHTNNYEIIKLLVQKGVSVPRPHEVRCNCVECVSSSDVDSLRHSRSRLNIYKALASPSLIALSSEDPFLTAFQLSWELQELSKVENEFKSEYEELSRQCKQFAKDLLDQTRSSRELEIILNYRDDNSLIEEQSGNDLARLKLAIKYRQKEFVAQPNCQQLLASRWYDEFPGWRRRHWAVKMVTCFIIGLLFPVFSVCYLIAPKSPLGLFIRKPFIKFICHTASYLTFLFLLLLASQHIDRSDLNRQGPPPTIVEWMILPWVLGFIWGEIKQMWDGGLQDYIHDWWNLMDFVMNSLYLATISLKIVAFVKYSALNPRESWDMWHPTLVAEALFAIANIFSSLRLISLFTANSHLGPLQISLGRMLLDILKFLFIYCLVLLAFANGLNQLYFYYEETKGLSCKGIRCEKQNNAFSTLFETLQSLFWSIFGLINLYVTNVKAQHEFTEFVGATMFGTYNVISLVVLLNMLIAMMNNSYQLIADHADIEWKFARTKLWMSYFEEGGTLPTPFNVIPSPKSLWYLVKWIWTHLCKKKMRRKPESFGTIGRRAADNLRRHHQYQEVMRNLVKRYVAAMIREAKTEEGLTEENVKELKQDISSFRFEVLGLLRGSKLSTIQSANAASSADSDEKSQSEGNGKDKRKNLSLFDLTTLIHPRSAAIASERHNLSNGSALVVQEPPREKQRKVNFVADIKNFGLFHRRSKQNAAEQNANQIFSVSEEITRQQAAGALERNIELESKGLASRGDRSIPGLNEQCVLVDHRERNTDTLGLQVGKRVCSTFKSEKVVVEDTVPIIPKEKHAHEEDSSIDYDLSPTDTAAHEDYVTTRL
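Signal: kinetic Fluo4 fluorescence imaging of calcium influx. Material: stable TRPC4beta/mu-opioid receptor HEK293 cells. Probe or stimulus: DAMGO in two steps, submaximal then maximal.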
TRPC4 PAM = TRPC4 (mouse) allosteric potentiation | HEK293 TRPC4beta/mu-opioid, DAMGO EC20, Fluo-4 Ca2+ flux; stronger effect = higher value | B-score at 10 µM | Q9QUQ5 | hit rate 0.42% among 310,000;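 active means B-score of calcium response area above 5 SD of library B-scores, with initial fluorescence ratio within 5 SD of library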
TRPC4 agonist = opens the mouse TRPC4 cation channel; HEK293 TRPC4beta/mu-opioid, Fluo4 calcium fluorescence; stronger effect = higher value; B-score at 10 µM; hit rate 0.49% among 310,000; AID 2237;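 active means B-score above 5 SD of library B-scores, and initial fluorescence ratio not above library mean plus 5 SD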;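 further: positive B-score marks a calcium rise read as TRPC4 activation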
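System – HEK293 cells stably co-expressing mouse TRPC4beta and mu-opioid receptor · Signal – Fluo4 calcium-sensitive dye fluorescence, kinetic, 1 Hz baseline · Benchmarks – buffer (low) and maximal DAMGO (high) · Read-out – B score of integrated fluorescence ratio per well · Incubation – dye loading 45 min room temperature, 110 s kinetic read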
Kir21 block = inhibitors of mouse Kir2.1 inward-rectifier potassium channel; P35561; HEK293-Kir2.1, FluxOR thallium flux fluorescence; stronger effect = lower value; B-score at 10 µM; hit rate 0.85% among 310,000;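 active means fluorescence ratio B-score at or below minus 3 SD of library scores, with starting-brightness B-score within 2 SD, cut at about -4.2 in these data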;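 further: channel flux triggered by added potassium and thallium sulfate stimulus; B-score of peak minus minimum fluorescence over baseline after thallium stimulus; more negative B-score means stronger Kir2.1 block with less thallium influx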
Numbers stand for hits.

Screening CCOC(=O)C1(CCCc2ccccc2)CCN(C2CCC2)CC1 returned TRPC6 inhibitor inactive, TRPC6 activator inactive, TRPC4 inh inactive, TRPC4 PAM inactive, TRPC4 agonist inactive and Kir21 block inactive.
Screening CN1C(=O)N(C)C(=O)C2(Cc3cc([N+](=O)[O-])ccc3N(C)C2)C1=O returned TRPC6 inhibitor inactive, TRPC6 activator inactive, TRPC4 inh inactive, TRPC4 PAM inactive, TRPC4 agonist inactive and Kir21 block inactive.
N[C@@H](Cc1c[nH]c2ccccc12)c1nnc(SCc2ccccc2)o1 was read as TRPC6 inhibitor inactive, TRPC6 activator inactive, TRPC4 inh inactive, TRPC4 PAM inactive, TRPC4 agonist inactive and Kir21 block inactive.
For COc1ccc(CCN)cc1O the results were TRPC6 inhibitor inactive, TRPC6 activator inactive, TRPC4 inh inactive, TRPC4 PAM inactive, TRPC4 agonist 43 and Kir21 block inactive.
For CCOC(=O)c1c(-n2c(C)cc(C=C3C(=O)NC(=S)NC3=O)c2C)sc2c1CCCC2 the results were TRPC6 inhibitor inactive, TRPC6 activator inactive, TRPC4 inh inactive, TRPC4 PAM inactive, TRPC4 agonist inactive and Kir21 block -4.8.
Screening COc1cccc(NP(=O)(Oc2ccc(Cl)cc2)Oc2ccc(Cl)cc2)c1 returned TRPC6 inhibitor inactive, TRPC6 activator inactive, TRPC4 inh inactive, TRPC4 PAM inactive, TRPC4 agonist inactive and Kir21 block inactive.
`O=C(c1cccc2ccccc12)C1CCCN(Cc2ccon2)C1` (stereo unspecified) gave TRPC6 inhibitor inactive, TRPC6 activator inactive, TRPC4 inh inactive, TRPC4 PAM inactive, TRPC4 agonist inactive and Kir21 block inactive.
Screening CC1=CC2/C=C(\C)CCC(O)C(O)/C=C/C(=O)C23C(=O)NC(CC(C)C)C3C1C (stereo unspecified) returned TRPC6 inhibitor inactive, TRPC6 activator inactive, TRPC4 inh inactive, TRPC4 PAM inactive, TRPC4 agonist inactive and Kir21 block -7.1.
For CCOc1cc2c(cc1OCC)-n1cccc1C(c1cc(OC)ccc1F)NC2 (stereo unspecified) the results were TRPC6 inhibitor inactive, TRPC6 activator inactive, TRPC4 inh inactive, TRPC4 PAM inactive, TRPC4 agonist inactive and Kir21 block inactive.
`O=C(CN1CCCC1)Nc1ccc(Cl)cc1C(=O)c1ccccc1` gave TRPC6 inhibitor inactive, TRPC6 activator inactive, TRPC4 inh -6, TRPC4 PAM inactive, TRPC4 agonist inactive and Kir21 block inactive.
For CCOC(=O)C(O)(c1ccc(NC(=S)NC(=O)c2ccc(Cl)cc2Cl)cc1)C(F)(F)F (stereo unspecified) the results were TRPC6 inhibitor inactive, TRPC6 activator inactive, TRPC4 inh inactive, TRPC4 PAM 13, TRPC4 agonist inactive and Kir21 block inactive.
Screening Cc1ccc(-c2nc(N(C)C3CCN(C)CC3)c3ccccc3n2)cc1 returned TRPC6 inhibitor inactive, TRPC6 activator inactive, TRPC4 inh inactive, TRPC4 PAM 24, TRPC4 agonist inactive and Kir21 block inactive.
Screening CC(CN(C)C1CCN(C)CC1)c1ccccc1 (stereo unspecified) returned TRPC6 inhibitor inactive, TRPC6 activator inactive, TRPC4 inh inactive, TRPC4 PAM inactive, TRPC4 agonist inactive and Kir21 block inactive.
CC(C)Oc1ccc(CCN)cc1Cl was read as TRPC6 inhibitor inactive, TRPC6 activator inactive, TRPC4 inh inactive, TRPC4 PAM inactive, TRPC4 agonist inactive and Kir21 block inactive.
For COc1ccc2c(c1O)[C@]13CCN(C)[C@H](C2)[C@@H]1CCC(=O)C3 the results were TRPC6 inhibitor inactive, TRPC6 activator inactive, TRPC4 inh inactive, TRPC4 PAM inactive, TRPC4 agonist 114 and Kir21 block inactive.
`Cc1ncc(CN2CCCC(C(=O)c3ccc(C(C)(C)C)cc3)C2)s1` (stereo unspecified) gave TRPC6 inhibitor inactive, TRPC6 activator inactive, TRPC4 inh inactive, TRPC4 PAM inactive, TRPC4 agonist inactive and Kir21 block inactive.
For COc1ccc(Br)cc1CNCCc1ccc2c(c1)OCO2 the results were TRPC6 inhibitor inactive, TRPC6 activator inactive, TRPC4 inh inactive, TRPC4 PAM inactive, TRPC4 agonist inactive and Kir21 block -4.5.
Cc1ccc(C(=O)N[C@@H](C)CN2C3=NC[C@@H](Cc4ccccc4)N3C[C@H]2Cc2ccc(O)cc2)cc1Br was read as TRPC6 inhibitor inactive, TRPC6 activator inactive, TRPC4 inh inactive, TRPC4 PAM inactive, TRPC4 agonist inactive and Kir21 block -5.7.

Compound activity as filed in PubChem.
